In assay [1] the target is T1, Polyunsaturated fatty acid 5-lipoxygenase (Rattus norvegicus, UniProt P12527).
T1 sequence (P12527 whole entry): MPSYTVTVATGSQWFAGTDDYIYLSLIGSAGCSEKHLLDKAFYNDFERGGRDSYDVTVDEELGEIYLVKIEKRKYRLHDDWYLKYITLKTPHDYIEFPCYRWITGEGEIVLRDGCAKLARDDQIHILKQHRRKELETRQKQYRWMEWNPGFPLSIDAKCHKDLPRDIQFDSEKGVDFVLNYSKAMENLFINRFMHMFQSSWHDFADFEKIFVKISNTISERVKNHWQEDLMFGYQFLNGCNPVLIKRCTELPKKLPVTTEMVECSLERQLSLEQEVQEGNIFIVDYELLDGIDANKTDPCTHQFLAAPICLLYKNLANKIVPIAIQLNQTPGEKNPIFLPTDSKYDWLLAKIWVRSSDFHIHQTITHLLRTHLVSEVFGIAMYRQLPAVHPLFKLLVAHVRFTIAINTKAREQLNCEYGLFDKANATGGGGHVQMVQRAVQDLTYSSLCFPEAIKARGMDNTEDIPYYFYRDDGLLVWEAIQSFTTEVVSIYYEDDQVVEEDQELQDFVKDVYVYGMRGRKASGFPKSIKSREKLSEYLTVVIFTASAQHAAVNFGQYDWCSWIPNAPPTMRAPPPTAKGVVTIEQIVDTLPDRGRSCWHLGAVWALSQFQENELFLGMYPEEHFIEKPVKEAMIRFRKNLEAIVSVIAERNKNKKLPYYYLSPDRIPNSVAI
Nature of the assay: Inhibitory activity against 5-lipoxygenase obtained from rat basophilic leukemia cells. In short, it runs like this: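 IC50 was determined against 5-LO in a broken RBL-1 cell assay, using a crude enzyme preparation from rat basophilic leukemia cells.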

The target in assay [2] is T2, Polyunsaturated fatty acid 5-lipoxygenase (Rattus norvegicus) (UniProt P12527).
T2 sequence (whole entry): T1 sequence (P12527 whole entry)
Kind of assay: Inhibition of 5-lipoxygenase of rat basophilic leukemia cells at 30 uM. The class given is cell-based. To be noted: RBL-1. In a few lines:
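5-LO source was a crude enzyme preparation from broken rat basophilic leukemia (RBL-1) cells. Compounds were screened at a single concentration of 30 µM, and results are reported as percent inhibition.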

The target in assay [3] is T3, Prostaglandin G/H synthase 1 (Ovis aries) (UniProt P05979).
T3 sequence (whole entry): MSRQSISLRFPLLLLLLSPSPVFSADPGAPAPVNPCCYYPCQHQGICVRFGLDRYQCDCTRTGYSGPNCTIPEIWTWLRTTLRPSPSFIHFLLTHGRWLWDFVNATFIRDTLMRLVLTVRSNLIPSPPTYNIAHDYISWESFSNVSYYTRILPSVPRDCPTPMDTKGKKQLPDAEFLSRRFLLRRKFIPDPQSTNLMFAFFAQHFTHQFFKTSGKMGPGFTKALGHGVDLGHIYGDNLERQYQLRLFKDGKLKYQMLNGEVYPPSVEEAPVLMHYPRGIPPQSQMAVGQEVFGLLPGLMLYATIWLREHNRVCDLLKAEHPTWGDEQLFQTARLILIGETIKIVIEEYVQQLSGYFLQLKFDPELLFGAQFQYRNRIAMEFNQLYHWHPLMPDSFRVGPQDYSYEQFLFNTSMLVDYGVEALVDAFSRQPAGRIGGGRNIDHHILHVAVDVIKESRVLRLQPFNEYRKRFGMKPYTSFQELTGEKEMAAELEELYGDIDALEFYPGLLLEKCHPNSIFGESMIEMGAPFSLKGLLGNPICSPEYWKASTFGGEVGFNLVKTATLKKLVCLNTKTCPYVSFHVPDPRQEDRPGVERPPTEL
Kind of assay: Inhibition of Prostaglandin G/H synthase 1 isolated from ram (sheep) seminal vesicle at 300 uM. Type of assay: tissue-based.

Assay [4] concerns the target T4, Prostaglandin G/H synthase 2 (Ovis aries) (UniProt P79208).
T4 sequence (whole entry): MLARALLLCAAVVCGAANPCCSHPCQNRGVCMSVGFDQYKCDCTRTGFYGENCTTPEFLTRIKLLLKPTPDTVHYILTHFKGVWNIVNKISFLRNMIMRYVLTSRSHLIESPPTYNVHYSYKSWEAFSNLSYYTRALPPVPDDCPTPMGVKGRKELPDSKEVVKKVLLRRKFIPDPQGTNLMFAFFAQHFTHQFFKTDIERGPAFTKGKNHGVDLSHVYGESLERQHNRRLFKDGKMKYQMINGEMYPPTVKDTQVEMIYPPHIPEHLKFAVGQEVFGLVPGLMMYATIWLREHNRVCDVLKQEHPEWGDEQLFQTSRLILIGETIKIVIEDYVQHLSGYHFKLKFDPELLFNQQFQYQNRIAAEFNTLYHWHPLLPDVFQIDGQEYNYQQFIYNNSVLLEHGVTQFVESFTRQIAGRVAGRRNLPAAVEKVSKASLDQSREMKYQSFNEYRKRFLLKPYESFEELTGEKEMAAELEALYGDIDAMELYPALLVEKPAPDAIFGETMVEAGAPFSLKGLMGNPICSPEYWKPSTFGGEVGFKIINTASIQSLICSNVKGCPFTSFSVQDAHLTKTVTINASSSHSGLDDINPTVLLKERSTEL
Kind of assay: Inhibition of Prostaglandin G/H synthase 2 from sheep placenta at 300 uM.

For assay [5], the species on record is Cavia porcellus. Nature of the assay: (§1) Inhibition of CCl4 induced lipid peroxidation (LPO) of guinea pig hepatic microsomes at 300 uM concentration. The class given is functional. The conditions noted are these: Liver. In short, it runs like this: (§2)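 Lipid peroxidation of polyunsaturated fatty acids in guinea pig liver microsomes was induced with CCl₄. Test compounds were used at 300 µM. Malondialdehyde (MDA) formation was quantified spectrophotometrically, and results are reported as percent inhibition.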

The species entered for assay [6] is Cavia porcellus. The description is as §1. Type of assay: functional. To be noted: Liver. In a few lines: as §2
This is another data set of the same source.

With `O=C1C(O)=C(O)OC1CCC#Cc1ccc(Cc2ccc(F)cc2)s1` (stereo unspecified), in assay [1], the IC50 (usually the point on the concentration scale where inhibition reaches its midpoint) was found to be 160 nM. In addition, the inhibition (usually the relative decrease from the control value, in per cent) in assay [2] amounted to 100%.

With `CCC/C=C\Cc1ccccc1/C=C\CCC1OC(O)=C(O)C1=O` (stereo unspecified), the inhibition stood at 37% in assay [3], 99% in assay [2], 28% in assay [4] and 68% in the assay listed under Cavia porcellus [5].

Regarding `O=C1C(O)=C(O)OC1CCC#Cc1ccccc1CSc1ccccc1` (stereo unspecified), the inhibition in assay [3] amounted to 25%; in assay [2] it was 100%; in assay [4] it was 15%; in the assay listed under Cavia porcellus [5], 61%. In addition, half-maximal inhibition in assay [1] (IC50) was put at 300 nM.

With `CCC/C=C\Cc1ccccc1C#CCCC1OC(O)=C(O)C1=O` (stereo unspecified), the inhibition in assay [3] turned out to be 55%; in assay [2], 81%; in assay [4], 28%; in the assay filed under Cavia porcellus [5] it was 72%. Besides, in assay [1], half-maximal inhibition (IC50) required 400 nM.

As for `O=C1C(O)=C(O)OC1CCC#Cc1ccccc1` (stereo unspecified), the inhibition in assay [3] amounted to 5%; in assay [2] it was 58%; in assay [4], 13%; in the assay listed under Cavia porcellus [5], 62%.

Take `C[C@H](C#Cc1ccc(Cc2ccc(F)cc2)s1)N(O)C(N)=O` [ATRELEUTON]: the IC50 in assay [1] is 23 nM.

With `CCCSCc1ccccc1C#CCCC1OC(O)=C(O)C1=O` (stereo unspecified), the inhibition turned out to be 38% in assay [3], 82% in assay [2], 20% in assay [4] and 72% in the assay listed under Cavia porcellus [5].

Consider `CC(=O)Oc1ccccc1C(=O)O`, for which the inhibition in assay [3] amounted to 76%; in assay [2] it was 0%; in assay [4] it was 0%; in the assay listed under Cavia porcellus [5], 4%.

For the compound `Cc1ccccc1C#CCCC1OC(O)=C(O)C1=O` (stereo unspecified), the inhibition was found to be 8% in assay [3], 43% in assay [2], 18% in assay [4] and 59% in the assay listed under Cavia porcellus [5].

Take `CCCS(=O)(=O)Cc1ccccc1C#CCCC1OC(O)=C(O)C1=O` (stereo unspecified): the inhibition in assay [3] came to 25%; in assay [2], 30%; in assay [4], 12%; in the assay listed under Cavia porcellus [5], 60%.

`CCCCS(=O)(=O)Nc1ccccc1C#CCCC1OC(O)=C(O)C1=O` (stereo unspecified): the inhibition in assay [3] stood at 8%; in assay [2], 81%; in assay [4], 23%; in the assay listed under Cavia porcellus [5], 75%.

For `CCCCCSCc1ccccc1C#CCCC1OC(O)=C(O)C1=O` (stereo unspecified), the inhibition came to 67% in assay [3], 90% in assay [2], 45% in assay [4] and 62% in the assay filed under Cavia porcellus [5].

On to `Cc1c(C)c2c(c(C)c1O)CC[C@@](C)(CCC[C@H](C)CCC[C@H](C)CCCC(C)C)O2` [ALPHA-TOCOPHEROL], for which the IC50 in the assay listed under Cavia porcellus [6] is 280000 nM.

Values taken from ChEMBL document CHEMBL1131465, “Design, synthesis, and biological evaluation of conformationally constrained aci-reductone mimics of arachidonic acid” (J Med Chem, 1998).
